High-throughput results: PubChem, several laboratories
This is a sample that favours compounds with a hit; in the whole collection about 5.7% have one here.
Beta cell apopt = beta cell apoptosis inhibition; protection from apoptosis, % (no concentration beside the values); INS-1E cytokine-induced death, ATP luminescence, 48 h; percent of positive-control rescue, neutral wells zero; AID 435005; actives 0.8% (n = 300,000);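 active = Every replicate reaches about 75%, or at least half do and their mean reaches it too, limit read from the data; inconclusive = At least half of replicates reach the limit but their mean does not; inactive = Under half of replicates reach the limit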;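 also: 0% = cytokine-treated negative control wells and 100% = positive control rescue; higher means more ATP so stronger rescue from cytokine killing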
T cruzi repl = T. cruzi replication inhibition; AID 1885; T. cruzi beta-gal in NIH3T3, luminescence, 90 h; actives 1.4% (n = 300,000); inhibition, % (no concentration beside the values);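 active = mean inhibition across valid replicates above about 55%, limit read from the data; inconclusive = mean below that limit but half or more replicates reach it; inactive = mean below it, under half of replicates reach it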;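 also: signal also drops with host cell toxicity which is not excluded here; 0% = plate median of DMSO wells and 100% = zero luminescence signal; higher percent means less beta-gal luminescence so fewer parasites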
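Material: NIH/3T3 host cells with β-galactosidase reporter T. cruzi; Input: 5,000 host fibroblasts per well; Medium: DMEM, 2% fetal bovine serum; Compound: 50 nL DMSO compound solution per well; Schedule: 3 h host attachment, then at least 90 h co-culture; Detection: luminescent β-galactosidase signal after 60 min lysis.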
Calb FLC = affects C. albicans growth with fluconazole | C. albicans CaCi-2 (fluconazole-resistant clinical isolate) + fluconazole, Alamar Blue growth, 48 h | growth inhibition, % (no concentration beside the values) | actives 0.57% (n = 300,000);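 active = growth inhibition above about 58% in most replicates, limit read from the data, passing the limit was not always enough; inconclusive = exactly half the replicates above a set limit; inactive = most replicates below a set limit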;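 also: all wells also contain fluconazole at 8 µg/ml as a sub-toxic cotreatment; 0% = median of DMSO wells and 100% = median of geldanamycin control wells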
CSC inhib = cancer stem cell inhibition; cancer stem cell-like cells viability, luminescence; inhibition, % at 7.5 µM; actives 1.1% (n = 300,000); in the data active = inhibition above about 75%; inconclusive = no clear call, values can overlap the other calls; tested in HMLE shEcad cells
Mdm2-MdmX inh = human Mdm2/MdmX binding inhibition. O15151+Q00987. SaOS-2 split-luciferase Mdm2/MdmX complementation, luminescence. inhibition, % at 8 µM. actives 3% (n = 330,000);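 active = inhibition of at least 50% at 8 µM in the primary screen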
Target sequence (O15151 whole entry, looked up): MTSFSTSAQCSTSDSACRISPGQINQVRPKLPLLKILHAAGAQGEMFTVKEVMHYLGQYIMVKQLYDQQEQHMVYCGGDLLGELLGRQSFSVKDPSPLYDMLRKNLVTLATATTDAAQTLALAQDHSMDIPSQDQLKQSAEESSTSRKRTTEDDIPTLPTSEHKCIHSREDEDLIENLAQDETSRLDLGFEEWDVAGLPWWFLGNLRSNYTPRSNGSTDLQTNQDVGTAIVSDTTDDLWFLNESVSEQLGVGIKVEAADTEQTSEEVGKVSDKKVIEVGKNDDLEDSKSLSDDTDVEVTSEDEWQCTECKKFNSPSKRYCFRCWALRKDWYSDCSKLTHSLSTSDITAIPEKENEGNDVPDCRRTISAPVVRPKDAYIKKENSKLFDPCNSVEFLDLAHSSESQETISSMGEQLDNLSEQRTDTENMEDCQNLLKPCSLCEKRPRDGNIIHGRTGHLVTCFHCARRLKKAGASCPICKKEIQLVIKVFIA
Target sequence (Q00987 whole entry, looked up): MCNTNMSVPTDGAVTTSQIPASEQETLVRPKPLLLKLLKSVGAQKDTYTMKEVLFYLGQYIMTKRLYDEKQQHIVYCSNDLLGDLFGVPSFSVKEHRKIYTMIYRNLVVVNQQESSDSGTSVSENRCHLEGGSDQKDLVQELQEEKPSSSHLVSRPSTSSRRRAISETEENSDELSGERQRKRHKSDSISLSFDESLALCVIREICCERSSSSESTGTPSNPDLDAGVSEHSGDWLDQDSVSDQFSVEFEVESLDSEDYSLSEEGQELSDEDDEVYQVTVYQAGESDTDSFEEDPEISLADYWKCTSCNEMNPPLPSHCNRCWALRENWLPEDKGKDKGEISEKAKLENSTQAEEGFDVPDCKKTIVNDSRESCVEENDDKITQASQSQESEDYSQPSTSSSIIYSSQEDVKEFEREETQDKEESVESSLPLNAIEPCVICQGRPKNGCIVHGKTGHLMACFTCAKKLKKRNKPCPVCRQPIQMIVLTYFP
SKKanGAS inh = blocks kanamycin growth of S. pyogenes SKKanGAS strain. BacTiter-Glo, 6 h. inhibition, % at 7.5 µM. actives 1.3% (n = 300,000);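 active = mean replicate score, as percent of positive control median, at least 50; inconclusive = mean below 50 but one replicate at or above 50; inactive = mean and every replicate below 50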;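 also: strain carries kanamycin resistance gene driven by streptokinase promoter and grows in 40 µg/ml kanamycin; loss of luminescence reflects streptokinase promoter inhibition or plain growth inhibition; 0% = median of DMSO wells and 100% = positive control at its reference dose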
The depositor's hits bear a star; u = inconclusive; x = not tested or not shown.

SMILES	Beta cell apopt	T cruzi repl	Calb FLC	CSC inhib	Mdm2-MdmX inh	SKKanGAS inh
C/C(=N\Nc1ccc([N+](=O)[O-])cc1[N+](=O)[O-])c1cccnc1	6	-15	-25	-4	19	0
Cc1cc(NC(=O)CSc2nc3sc4c(c3c(=O)n2C)CCCC4)no1	11	-13	-20	-1	11	1
CC(=O)NCc1ccc(C(=O)CCl)cc1	-33	61*	24	-1	-4	-6
Fc1cccc2sc(Nc3nc4c(F)cccc4s3)nc12	x	0	-2	-2	-38	4
COc1cccc(-n2nnnc2SCC(=O)Nc2ccccc2OC)c1	-2	1	-3	1	-9	6
CC1CCN(S(=O)(=O)c2ccc(NC(=O)c3ccncc3)cc2)CC1	13	4	-1	-1	2	-2
COc1ccc2c(c1)c(C(=O)O)c(C)n2-c1ccccc1	-4	13	1	-8	7	5
C=C(C)c1cc2c(ccc3ccc(=O)oc32)o1	x	x	x	x	6	x
Fc1cccc(NC(=S)N2CCn3cccc3C2c2cccnc2)c1 (stereo unspecified)	-2	63*	0	7	7	-2
CCOC(=O)CCC(=O)O[C@H]1[C@H](O[C@@H]2[C@@H](C)[C@H](O[C@H]3C[C@@](C)(OC)[C@@H](O)[C@H](C)O3)[C@@H](C)C(=O)O[C@H](CC)[C@@](C)(O)[C@H](O)[C@@H](C)C(=O)[C@H](C)C[C@@]2(C)O)O[C@H](C)C[C@@H]1N(C)C	x	-5	-2	0	x	105*
O=C(NN=C1c2ccccc2-c2ccccc21)c1cccc(Br)c1	18	54	-2	13	40	72*
CSCCC(NC(=O)c1cccc(C)c1)C(=O)Nc1sccc1C(N)=O (stereo unspecified)	4	-4	4	5	-15	-6
COc1ccc(CN2CCCC(CO)(Cc3cccc(Cl)c3)C2)cc1OC (stereo unspecified)	-1	55*	-5	15	-3	2
CC(C)(C)c1ccc(Oc2ccc(NC(=O)c3cccs3)cn2)cc1	18	14	-3	84*	29	20
CN(C)CCN=Cc1c(O)n(Cc2ccccc2)c(=O)c2ccccc12	6	29	-14	-3	9	6
Cc1ccc(C(=O)Nc2ccc(C(=O)N3CCCCC3)cc2)o1	28	-7	0	24	-9	12
CC(=O)N1CCN(c2ccc(Oc3ccc([N+](=O)[O-])c(C(F)(F)F)c3)cc2)CC1	95*	13	-15	-4	49	-1
Cc1nn(CC(=O)NCCCN2CCN(C)CC2)c(=O)c2cc(-c3ccccc3)nn12	-4	-3	-4	39	7	-3
CN1CCN(c2nc(N3CCN(c4ccccc4)CC3)ncc2F)CC1	-1	57*	-2	-10	20	-13
O=c1[nH]cc(N=Cc2cc([N+](=O)[O-])ccc2O)c(=O)[nH]1	-2	-10	93*	-12	28	-3
COc1ccccc1C(=O)NC(=S)/C=C1/N(C)c2ccccc2C1(C)C	66	47	2	6	24	9
O=c1c2ccc([N+](=O)[O-])cc2ncn1CCOc1ccc(Cl)cc1	-6	63*	16	6	-19	5
NC(=O)CC(NC(=O)Cc1ccc(Br)cc1)c1ccc(NC2CCCCCC2)c([N+](=O)[O-])c1 (stereo unspecified)	-8	-11	-2	76*	39	18
C#CCOCCOCCOCCNc1nc(N2CCN(C(=O)CCCCCCCCCCNC(=O)[C@H](CCCCN)n3cc(C)nn3)CC2)nc(N2CCN(C(=O)CCCCCCCCCCNC(=O)[C@H](CCCN=C(N)N)n3cc(C[C@@H](C)CC)nn3)CC2)n1	100*	x	x	168*	1	x
O=C(c1cc(COc2ccc3ncccc3c2)on1)N1CCCC1	42	12	-4	4	-1	0
COc1ccc(CNC(=O)[C@@H]2CC=C[C@@H]3CCN(Cc4ccc(Cl)c(Cl)c4)C(=O)[C@@H]32)cc1	2	28	-2	5	3	9
Cc1ccc(S(=O)(=O)CC(=O)N(CCCN(C)C)c2nc3ccc(C)cc3s2)cc1	-5	65*	-4	7	8	1
O=C(CS(=O)(=O)c1ccc(Cl)cc1)Nc1nnc(-c2cccs2)o1	-3	-11	-2	-8	4	2
CCOc1ccc(S(=O)(=O)NC(C)(C)C)cc1-c1nc2c(C(C)(C)C)nn(C)c2c(=O)[nH]1	x	67*	10	x	42	15
O=c1c(/C=N\NS(=O)(=O)c2ccccc2)coc2ccc(Cl)cc12	-4	-7	-1	0	16	9
